Results from ChEMBL document CHEMBL1141462, “Tetranorclerodanes and clerodane-type diterpene glycosides from Dicranopteris dichotoma” (J Nat Prod, 2007).

Tests used:
[1] = Cytotoxicity against C8166 cells by MTT assay; type: cell-based; details: human
How it was run: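 C8166 cells were used, with viability read by MTT. Cytotoxicity was expressed as CC50.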

[2] = system: Human immunodeficiency virus 1; assay: Antiviral activity against HIV1; type: functional, organism-based
How it was run: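 HIV-1 activity was measured as inhibition of virus-induced cytopathic effect and reported as EC50.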

[3] = Selectivity index, CC50 against C8166 cell/ EC50 against HIV1; type: functional
How it was run: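 The ratio is CC50 divided by EC50. CC50 comes from MTT cytotoxicity in C8166 cells, and EC50 from inhibition of HIV-1 cytopathic effect.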

Compound	CC50 [1]	EC50 [2]	Ratio CC50/EC50 [3]
C=C[C@@](C)(O)CC[C@@]1(C)[C@H](C)C[C@H](O)[C@@]2(C)C(C)=CCC[C@H]12	653 µM	59.4 µM	>10.99
C[C@@H]1C[C@H](O)[C@@]2(C)C(C=O)=CCC[C@@H]2[C@@]1(C)CC(=O)O	713 µM	325 µM	>2.19
C=C[C@](C)(O)CC[C@@]1(C)[C@H](C)C[C@H](O[C@@H]2O[C@@H](C)[C@H](O[C@@H]3O[C@H](CO)[C@@H](OC(C)=O)[C@H](O)[C@H]3O)[C@@H](O)[C@H]2O)[C@@]2(C)C(C)=CCC[C@H]12	305 µM	145 µM	>2.09
CC(=O)OC[C@H]1O[C@@H](O[C@@H]2[C@@H](O)[C@@H](O)[C@H](O[C@H]3C[C@@H](C)[C@](C)(CC/C(C)=C/CO)[C@H]4CCC=C(C)[C@]34C)O[C@H]2C)[C@H](O)[C@@H](O)[C@@H]1O	136 µM	76.3 µM	1.78
CC1=CCC[C@@H]2[C@@](C)(CC/C(C)=C/CO)[C@H](C)C[C@H](O[C@@H]3O[C@@H](C)[C@H](O[C@@H]4O[C@H](CO)[C@@H](O)[C@H](O)[C@H]4O)[C@@H](O)[C@H]3O)[C@@]12C	325 µM	85.1 µM	>3.82
CC1=CCC[C@@H]2[C@@](C)(CC(=O)O)[C@H](C)C[C@H](O)[C@@]12C [AYLTHONIC ACID]	751 µM	197 µM	>3.81
Cc1cn([C@H]2C[C@H](N=[N+]=[N-])[C@@H](CO)O2)c(=O)[nH]c1=O [ZIDOVUDINE]	5750 µM	0.0147 µM	390406.06
C[C@@H]1C[C@H](O)[C@@]2(C)C(CO)=CCC[C@@H]2[C@@]1(C)CC(=O)O	709 µM	302 µM	>2.34
C=C[C@](C)(O)CC[C@@]1(C)[C@H](C)C[C@H](O[C@@H]2O[C@@H](C)[C@H](O[C@@H]3O[C@H](COC(C)=O)[C@@H](O)[C@H](O)[C@H]3O)[C@@H](O)[C@H]2O)[C@@]2(C)C(C)=CCC[C@H]12	121 µM	110 µM	1.1
